Test [1] has as its target Metallo-beta-lactamase type 2 (Aeromonas hydrophila, UniProt P26918). Kind of test: Inhibition of Aeromonas hydrophila cphA. Put shortly:
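Purified CphA (0.2–0.8 nM) in 15 mM cacodylate pH 6.5 with 20 μg/mL BSA and no added Zn2+ (Zn2+ below 0.4 μM). Enzyme was preincubated with 100 μM inhibitor for 30 min at 37 C. Imipenem was then added and its hydrolysis followed by absorbance at 300 nm. Competitive Ki determined; SD below 10%.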

A short description of test [2]: Inhibition of VIM4 in presence of Zn+ chelator. The essentials:
(§1)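 Purified VIM-4 (0.2–0.8 nM) in 10 mM HEPES pH 7.2 with 20 μg/mL BSA, run without added Zn2+ (Zn2+ below 0.4 μM) or with 50 μM ZnCl2 final. Enzyme was preincubated with 100 μM inhibitor for 30 min at 37 C. Nitrocefin hydrolysis followed at 482 nm. Ki determined; SD below 10%.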

The nature of test [3]: Inhibition of VIM4 in absence of Zn+ chelator. Put shortly:
as §1

Test [4] addresses T1, Beta-lactamase L1 (Stenotrophomonas maltophilia, UniProt P52700). Kind of test: Inhibition of Stenotrophomonas maltophilia beta lactamase L1 in presence of Zn+ chelator. Put shortly:
(§2)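 Purified L1 (0.2–0.8 nM) in 20 mM HEPES pH 7.0 with 20 μg/mL BSA, run without added Zn2+ (Zn2+ below 0.4 μM) or with 50 μM ZnCl2 final. Enzyme was preincubated with 100 μM inhibitor for 30 min at 37 C. Imipenem hydrolysis followed at 300 nm. Ki determined; SD below 10%.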

For test [5], the target named is T1, Beta-lactamase L1. Kind of test: Inhibition of Stenotrophomonas maltophilia beta lactamase L1 in absence of Zn+ chelator. The essentials: as §2
The target in test [6] is Intestinal-type alkaline phosphatase (Bos taurus, UniProt P19111). Put plainly: Inhibition of bovine intestinal alkaline phosphatase.
A short description of test [7]: Inhibition of Escherichia coli alkaline phosphatase.

SMILES strings stand for the structures. pIC50, pKi: −log10 of the molar value. Bounds are passed on as bounds.

T1 sequence (P52700 whole entry): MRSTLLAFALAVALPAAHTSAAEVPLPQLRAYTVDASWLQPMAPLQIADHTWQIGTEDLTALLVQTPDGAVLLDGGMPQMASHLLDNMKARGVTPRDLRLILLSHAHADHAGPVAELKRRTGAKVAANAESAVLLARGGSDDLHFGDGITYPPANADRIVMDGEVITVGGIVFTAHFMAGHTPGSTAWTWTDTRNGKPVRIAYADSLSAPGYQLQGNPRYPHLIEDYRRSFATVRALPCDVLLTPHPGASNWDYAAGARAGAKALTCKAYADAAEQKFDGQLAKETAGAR
Metallo-beta-lactamase type 2, sequence (P26918 whole entry): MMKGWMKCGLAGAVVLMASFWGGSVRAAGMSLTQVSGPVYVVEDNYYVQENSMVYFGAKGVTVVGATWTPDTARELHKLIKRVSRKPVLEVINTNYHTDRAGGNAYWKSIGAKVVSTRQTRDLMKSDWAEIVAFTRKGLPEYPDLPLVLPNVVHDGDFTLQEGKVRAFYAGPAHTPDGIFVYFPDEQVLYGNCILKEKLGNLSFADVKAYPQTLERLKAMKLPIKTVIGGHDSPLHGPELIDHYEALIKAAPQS
Intestinal-type alkaline phosphatase, sequence (P19111 whole entry): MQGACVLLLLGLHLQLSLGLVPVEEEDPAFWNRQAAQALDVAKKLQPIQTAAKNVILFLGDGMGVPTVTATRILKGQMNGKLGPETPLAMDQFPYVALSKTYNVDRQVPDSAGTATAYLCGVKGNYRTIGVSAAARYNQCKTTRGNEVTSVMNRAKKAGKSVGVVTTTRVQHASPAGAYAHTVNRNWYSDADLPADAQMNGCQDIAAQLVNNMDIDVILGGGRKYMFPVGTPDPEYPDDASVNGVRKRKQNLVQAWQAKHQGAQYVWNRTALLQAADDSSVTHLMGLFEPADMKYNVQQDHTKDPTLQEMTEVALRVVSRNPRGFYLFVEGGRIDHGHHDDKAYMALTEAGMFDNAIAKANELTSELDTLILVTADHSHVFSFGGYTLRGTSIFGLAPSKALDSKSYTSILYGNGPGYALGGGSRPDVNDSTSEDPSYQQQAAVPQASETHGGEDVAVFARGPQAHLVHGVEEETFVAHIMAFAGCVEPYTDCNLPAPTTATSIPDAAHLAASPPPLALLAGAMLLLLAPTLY

As a reminder, the pKi is −log10 of the Ki, conventionally taken in molar units. Consider `O=P(O)(O)c1cc(F)ccc1S`, for which the pKi is under 4.40 in test [1]; 4.89 in test [2]; 5.60 in test [3]; 5.40 on Beta-lactamase L1 [4]; 4.40 on Beta-lactamase L1 [5].

Consider `CC(C)OP(=O)(OC(C)C)C(S)c1ccccc1` (configuration not stated) [DIISOPROPYL MERCAPTO(PHENYL)METHYLPHOSPHONATE], for which the pKi in test [1] was 6.60; in test [2] it was 5.10; in test [3] it was 5.52; on Beta-lactamase L1 [4] it was 4.80; at Beta-lactamase L1 [5], 4.70.

On to `CC(C)OP(=O)(OC(C)C)c1ccccc1S`, for which the pKi (in test [1]; in test [2]; in test [3]; at Beta-lactamase L1 [4]; on Beta-lactamase L1 [5]) was under 3.60 in each case.

On to `CCC(S)P(=O)(OC(C)C)OC(C)C` (configuration not stated), for which the pKi in test [1] is 5.70; in test [2], under 4.70; in test [3] it was under 4.70; on Beta-lactamase L1 [4], under 4.40; on Beta-lactamase L1 [5], under 4.40.

As to `CCC(S)P(=O)(O)O` (configuration not stated), the pKi in test [1] was 4.82; in test [2], 5.22; in test [3], 4.96; on Beta-lactamase L1 [4], under 4.40; at Beta-lactamase L1 [5], under 4.10.

As for `COc1ccccc1C(S)P(=O)(O)O` (configuration not stated), the pKi in test [1] was 4.82; in test [2] it was 5.40; in test [3], 5.70; at Beta-lactamase L1 [4], 5.40; on Beta-lactamase L1 [5] it was 5.05.

Consider `O=P(O)(O)C(S)c1ccc(Br)cc1` (configuration not stated), for which the pKi in test [1] is 4.89; in test [2], 4.87; in test [3], 5.26; on Beta-lactamase L1 [4], 5.77; on Beta-lactamase L1 [5], 5.08.

As for `CC(C)OP(=O)(OC(C)C)c1ccccc1CS`, the negative-log Ki (pKi) is 5.70 in test [1]; 4.92 in test [2]; 5.52 in test [3]; 4.85 on Beta-lactamase L1 [4]; 5.52 at Beta-lactamase L1 [5].

For the compound `O=P(O)(O)C(S)c1ccccc1` (configuration not stated), the pKi is 4.96 in test [1]; 5.52 in test [2]; 5.60 in test [3]; 4.49 on Beta-lactamase L1 [4]; under 4.00 at Beta-lactamase L1 [5].

In the case of `O=P(O)(O)C(S)c1ccc(Cl)cc1` (configuration not stated), the pKi is 4.62 in test [1]; 5.00 in test [2]; 5.17 in test [3]; 6.15 at Beta-lactamase L1 [4]; 5.42 at Beta-lactamase L1 [5].

For `O=P(O)(O)c1ccccc1CS`, the pKi is 6.30 in test [1]; under 3.40 in test [2]; 6.00 in test [3]; under 4.30 at Beta-lactamase L1 [4]; 5.70 on Beta-lactamase L1 [5].

Consider `O=P(O)(O)C(S)c1ccc(F)cc1` (configuration not stated), for which the pKi in test [1] was 6.00; in test [2], 4.96; in test [3], 4.80; at Beta-lactamase L1 [4], 4.74; at Beta-lactamase L1 [5], under 4.70.

As to `O=P(O)(O)C(S)c1ccc(Cl)cc1Cl` (configuration not stated), the pKi in test [1] was 5.30; in test [2], 5.40; in test [3], 6.00; on Beta-lactamase L1 [4], 6.40; at Beta-lactamase L1 [5] it was 6.40.

What is called pIC50 is the negative decadic logarithm of the IC50, by convention in mol/L. Low values mean a large IC50, high ones a small IC50. On to `O=P(O)(O)c1ccccc1S`, for which the pKi in test [1] was 5.15; in test [2], 5.40; in test [3] it was 5.70; on Beta-lactamase L1 [4], 4.92; on Beta-lactamase L1 [5], 5.05; in test [6] it was 6.68. The compound further had a pIC50 in test [7] of over 5.00.
